Measurements from ChEMBL document CHEMBL4616704, “Discovery of an Atropisomeric PI3Kβ Selective Inhibitor through Optimization of the Hinge Binding Motif” (ACS Med Chem Lett, 2020).

Experiments:
[1] = Terminal half life in cynomolgus monkey at 1 mg/kg administered as iv infusion for 30 mins and measured after 24 hrs by ESI-LC/MS/MS analysis; type: ADME, organism-based, Macaca fascicularis; conditions: in vivo, read-out: beta t1/2 (converted)
[2] = Oral bioavailability in Beagle dog at 5 mg/kg dosed via gavage after 24 hrs by ESI-LC/MS/MS analysis; type: ADME, organism-based, Canis lupus familiaris; conditions: in vivo
[3] = Ocular toxicity in Beagle dog assessed as irreversible damage by measuring choroidal inflammation at 10 to 100 mg/kg/day administered for 7 days measured on day 6 by ERG and OCT analysis; type: organism-based, Canis lupus familiaris; conditions: in vivo, 168 h
[4] = Volume of distribution at steady state in Sprague-Dawley rat at 1 mg/kg administered as iv infusion for 30 mins and measured after 24 hrs by ESI-LC/MS/MS analysis; type: ADME, organism-based; conditions: in vivo, read-out: Vdss
CYP450 = CYP450 (Homo sapiens, UniProt P04798+P05177+P05181+P08684+P10632+P10635+P11509+P11712+P13584+P20813+P20815+P20853+P24462+P24903+P33260+P33261+P51589+P78329+P98187+Q02928+Q08477+Q16678+Q16696+Q5TCH4+Q6VVX0+Q7Z449+Q8TAV3+Q96SQ9+Q9HB55); assay: Inhibition of human CYP450; type: ADME, protein assay
How it was run: (§1)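 Binding-assay format used to measure inhibition of major human CYP450 enzymes and hERG.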

[5] = Genotoxicity in Salmonella typhimurium by Ames test; type: toxicity; conditions: salmonella enterica subsp. enterica serovar typhimurium
[6] = molecular target: Voltage-gated inwardly rectifying potassium channel KCNH2 (Homo sapiens, UniProt Q12809); assay: Inhibition of human ERG; how it was run: as §1
Chain of Voltage-gated inwardly rectifying potassium channel KCNH2 (Q12809 whole entry): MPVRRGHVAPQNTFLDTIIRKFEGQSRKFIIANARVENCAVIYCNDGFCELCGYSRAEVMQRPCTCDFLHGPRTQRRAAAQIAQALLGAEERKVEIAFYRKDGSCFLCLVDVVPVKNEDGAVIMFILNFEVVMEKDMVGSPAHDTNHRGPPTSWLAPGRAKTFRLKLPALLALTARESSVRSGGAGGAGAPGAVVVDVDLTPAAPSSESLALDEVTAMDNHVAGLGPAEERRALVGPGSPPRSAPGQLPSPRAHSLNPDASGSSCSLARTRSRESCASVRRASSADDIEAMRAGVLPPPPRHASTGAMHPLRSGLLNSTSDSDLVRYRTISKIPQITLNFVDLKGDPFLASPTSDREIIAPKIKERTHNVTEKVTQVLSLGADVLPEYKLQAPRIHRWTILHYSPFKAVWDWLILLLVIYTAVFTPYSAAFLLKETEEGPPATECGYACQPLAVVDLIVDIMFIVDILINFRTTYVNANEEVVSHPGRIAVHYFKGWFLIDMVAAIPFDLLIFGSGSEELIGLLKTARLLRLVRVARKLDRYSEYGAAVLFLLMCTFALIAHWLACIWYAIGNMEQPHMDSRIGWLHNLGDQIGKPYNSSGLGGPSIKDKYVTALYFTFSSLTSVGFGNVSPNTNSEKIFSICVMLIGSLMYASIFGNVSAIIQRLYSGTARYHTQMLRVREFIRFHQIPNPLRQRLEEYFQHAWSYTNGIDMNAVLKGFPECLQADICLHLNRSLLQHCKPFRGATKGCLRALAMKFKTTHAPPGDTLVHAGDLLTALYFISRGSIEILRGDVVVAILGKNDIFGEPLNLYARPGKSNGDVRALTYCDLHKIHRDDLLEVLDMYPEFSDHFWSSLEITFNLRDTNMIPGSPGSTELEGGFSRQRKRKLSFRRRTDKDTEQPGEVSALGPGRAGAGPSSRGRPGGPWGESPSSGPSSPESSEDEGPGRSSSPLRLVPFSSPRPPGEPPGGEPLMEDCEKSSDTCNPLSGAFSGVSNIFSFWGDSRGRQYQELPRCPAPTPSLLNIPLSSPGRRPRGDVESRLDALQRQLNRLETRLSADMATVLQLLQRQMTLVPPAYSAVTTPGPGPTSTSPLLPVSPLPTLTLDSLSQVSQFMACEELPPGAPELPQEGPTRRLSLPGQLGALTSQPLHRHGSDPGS

[7] = Ocular toxicity in Beagle dog assessed as irreversible damage by measuring decrease response in visual stimuli at 10 to 40 mg/kg/day administered for 7 days and measured from day 4 to day 7; type: organism-based, Canis lupus familiaris; conditions: in vivo, 168 h
[8] = molecular target: Phosphatidylinositol 4,5-bisphosphate 3-kinase catalytic subunit beta isoform (Homo sapiens, UniProt P42338); assay: Inhibition of PI3Kbeta in PTEN-deficient human MDA-MB-415 cells assessed as reduction in AKT phosphorylation at Ser473 residue after 2 hrs by mesoscale assay; type: cell-based
Chain of Phosphatidylinositol 4,5-bisphosphate 3-kinase catalytic subunit beta isoform (P42338 whole entry, canonical isoform): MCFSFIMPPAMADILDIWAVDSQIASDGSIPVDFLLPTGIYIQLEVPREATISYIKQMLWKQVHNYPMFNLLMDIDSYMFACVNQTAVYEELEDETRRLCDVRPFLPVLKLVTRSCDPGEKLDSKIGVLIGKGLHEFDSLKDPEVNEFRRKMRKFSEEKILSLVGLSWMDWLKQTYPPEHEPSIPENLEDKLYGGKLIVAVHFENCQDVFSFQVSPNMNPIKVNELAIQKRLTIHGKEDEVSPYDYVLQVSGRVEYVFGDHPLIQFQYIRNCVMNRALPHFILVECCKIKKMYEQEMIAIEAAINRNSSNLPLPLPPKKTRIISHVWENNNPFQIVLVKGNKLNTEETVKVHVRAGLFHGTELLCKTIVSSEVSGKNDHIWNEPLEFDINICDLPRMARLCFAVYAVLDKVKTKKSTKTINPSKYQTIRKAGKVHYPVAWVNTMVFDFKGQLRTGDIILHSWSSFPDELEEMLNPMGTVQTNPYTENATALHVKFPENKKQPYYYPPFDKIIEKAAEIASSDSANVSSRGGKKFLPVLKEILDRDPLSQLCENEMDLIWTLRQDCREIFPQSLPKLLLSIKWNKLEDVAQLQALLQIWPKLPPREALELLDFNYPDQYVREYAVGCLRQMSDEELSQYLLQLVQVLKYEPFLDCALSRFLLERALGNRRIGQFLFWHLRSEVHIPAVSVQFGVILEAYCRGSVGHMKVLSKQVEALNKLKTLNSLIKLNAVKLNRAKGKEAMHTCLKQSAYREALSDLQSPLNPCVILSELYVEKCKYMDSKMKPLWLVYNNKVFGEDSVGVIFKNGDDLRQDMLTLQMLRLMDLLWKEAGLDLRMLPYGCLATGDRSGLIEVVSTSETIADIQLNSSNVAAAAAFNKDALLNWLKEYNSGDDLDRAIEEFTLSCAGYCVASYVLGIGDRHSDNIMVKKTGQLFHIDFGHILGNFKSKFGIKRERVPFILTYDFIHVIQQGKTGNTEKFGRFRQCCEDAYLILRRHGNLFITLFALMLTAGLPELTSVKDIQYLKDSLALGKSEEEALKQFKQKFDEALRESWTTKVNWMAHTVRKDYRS
How it was run: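 Cellular readout: pAKT1 Ser473 normalized to total AKT1, expressed as units pAKT1 Ser473 per nanogram total AKT1; cells treated under serum-free conditions.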

[9] = MRT in rhesus monkey at 1 mg/kg administered as iv infusion for 30 mins and measured after 24 hrs by ESI-LC/MS/MS analysis; type: ADME, organism-based, Macaca mulatta; conditions: in vivo

With `Cc1nc2c(-c3nnc[nH]3)cc(-c3ccnc(C#N)c3)cc2n1-c1ccnc2c(F)ccc(F)c12` the half-life [1] was 4.1 h, the bioavailability [2] was 76% and the Activity [3] was “Toxic”. For the same compound, the Vd [4] was 2.5 L/kg, the IC50 (CYP450) was greater than 25 µM and the Activity [5] was “Non-Toxic”. The IC50 [6] was greater than 25 µM, the Activity [7] was “Toxic” and the EC50 [8] was 0.015 µM. For the same compound, the MRT [9] was 5.5 h.
